Laboratory results taken from ChEMBL document CHEMBL1138811, “Synthesis, conformational analysis, and cytotoxicity of conformationally constrained aplidine and tamandarin A analogues incorporating a spirolactam beta-turn mimetic” (J Med Chem, 2004).
pIC50: −log10 of the molar value.

Tests used:
A549 = assay: Concentration required to inhibit growth of human A549 cell line by 50%; type: functional, cell-based
Procedure, shortened: (§1)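 SRB colorimetric growth assay in A549 lung and HT-29 colon carcinoma cells. Cells seeded at 5 × 10^3 per well in RPMI and attached for 18 h in drug-free medium. Samples added in (3:7) DMSO/H2O for 48–72 h exposure. Cells fixed with cold 50% (w/v) TCA at 4 °C for 60 min, then stained with 0.4% SRB in 1% acetic acid for 10 min. Bound dye solubilised in Tris, OD read at 490 nm.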

HT-29 = assay: Concentration required to inhibit growth of human […] cell line by 50% was determined; type: functional, cell-based; procedure, shortened: as §1

CC[C@H](C)C1NC(=O)[C@@H](NC(=O)[C@@H](CC(C)C)N(C)C(=O)[C@@H]2CCCN2C(=O)C(C)O)[C@@H](C)OC(=O)[C@H](Cc2ccc(O)cc2)N(C)C(=O)[C@@H]2CCCN2C(=O)[C@H](CC(C)C)NC(=O)[C@@H](C(C)C)OC(=O)C[C@H]1O (stereo partly drawn) [TAMANDARIN A]
pIC50 (A549): 9.02 | pIC50 (HT-29): 9.02

CC[C@H](C)[C@@H]1NC(=O)[C@@H](NC(=O)[C@@H](C)N2CCC3(CCCN3C(=O)C(C)=O)C2=O)[C@@H](C)OC(=O)[C@H](Cc2ccc(OC)cc2)N(C)C(=O)[C@@H]2CCCN2C(=O)[C@H](CC(C)C)NC(=O)[C@H](C)C(=O)[C@@H](C(C)C)OC(=O)C[C@H]1O (stereo partly drawn)
pIC50 (A549): 8.07 | pIC50 (HT-29): 8.05

CC[C@H](C)C1NC(=O)[C@@H](NC(=O)[C@@H](CC(C)C)N2CCC3(CCCN3C(=O)C(C)C)C2=O)[C@@H](C)OC(=O)[C@H](Cc2ccc(O)cc2)N(C)C(=O)[C@@H]2CCCN2C(=O)[C@H](CC(C)C)NC(=O)[C@@H](C(C)C)OC(=O)C[C@H]1O (stereo partly drawn)
pIC50 (A549): 7.03 | pIC50 (HT-29): 7.03

CC[C@H](C)[C@@H]1NC(=O)[C@@H](NC(=O)[C@@H](C)N2CCC3(CCCN3C(=O)C(C)C)C2=O)[C@@H](C)OC(=O)[C@H](Cc2ccc(OC)cc2)N(C)C(=O)[C@@H]2CCCN2C(=O)[C@H](CC(C)C)NC(=O)[C@H](C)C(=O)[C@@H](C(C)C)OC(=O)C[C@H]1O (stereo partly drawn)
pIC50 (A549): 7.05 | pIC50 (HT-29): 7.05

CC[C@H](C)C1NC(=O)[C@@H](NC(=O)[C@@H](CC(C)C)N(C)C(=O)[C@@H]2CCCN2C(=O)C(C)=O)[C@@H](C)OC(=O)[C@H](Cc2ccc(O)cc2)N(C)C(=O)[C@@H]2CCCN2C(=O)[C@H](CC(C)C)NC(=O)[C@@H](C(C)C)OC(=O)C[C@H]1O (stereo partly drawn) [DEHYDROTAMANDARIN A]
pIC50 (A549): 9.33 | pIC50 (HT-29): 9.33

CC[C@H](C)C1NC(=O)[C@@H](NC(=O)[C@@H](CC(C)C)N2CCC3(CCCN3C(=O)OC(C)(C)C)C2=O)[C@@H](C)OC(=O)[C@H](Cc2ccc(O)cc2)N(C)C(=O)[C@@H]2CCCN2C(=O)[C@H](CC(C)C)NC(=O)[C@@H](C(C)C)OC(=O)C[C@H]1O (stereo partly drawn)
pIC50 (A549): 8.34 | pIC50 (HT-29): 8.34

CC[C@H](C)C1NC(=O)[C@@H](NC(=O)[C@@H](CC(C)C)N2CCC3(CCCN3C(=O)C(C)=O)C2=O)[C@@H](C)OC(=O)[C@H](Cc2ccc(O)cc2)N(C)C(=O)[C@@H]2CCCN2C(=O)[C@H](CC(C)C)NC(=O)[C@@H](C(C)C)OC(=O)C[C@H]1O (stereo partly drawn)
pIC50 (A549): 7.03 | pIC50 (HT-29): 7.03

CC[C@H](C)[C@@H]1NC(=O)[C@@H](NC(=O)[C@@H](C)N2CCC3(CCCN3C(=O)OC(C)(C)C)C2=O)[C@@H](C)OC(=O)[C@H](Cc2ccc(OC)cc2)N(C)C(=O)[C@@H]2CCCN2C(=O)[C@H](CC(C)C)NC(=O)[C@H](C)C(=O)[C@@H](C(C)C)OC(=O)C[C@H]1O (stereo partly drawn)
pIC50 (A549): 8.06 | pIC50 (HT-29): 8.06

C=C(C)C(=O)N1CCCC12CCN([C@H](CC(C)C)C(=O)N[C@@H]1C(=O)NC([C@@H](C)CC)[C@H](O)CC(=O)O[C@H](C(C)C)C(=O)N[C@@H](CC(C)C)C(=O)N3CCC[C@H]3C(=O)N(C)[C@@H](Cc3ccc(O)cc3)C(=O)O[C@@H]1C)C2=O (stereo partly drawn)
pIC50 (A549): 7.03 | pIC50 (HT-29): 7.03
